Data set [1] addresses T1, 5-hydroxytryptamine receptor 6 (Homo sapiens, UniProt P50406). The data set can be described thus: Displacement of [3H]-LSD from cloned human 5-HT6 receptor expressed in human HeLa cells. Format: cell-based. The gist of the method:
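Radioligand displacement of [³H]-LSD from cloned human 5-HT6 receptors stably expressed in HeLa cells; compounds tested as HCl salts; Ki values determined in triplicate.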

The target of data set [2] is T1, 5-hydroxytryptamine receptor 6. The data set can be described thus: Antagonist activity at cloned human 5-HT6 receptor expressed in human HeLa cells assessed as inhibition of 5HT-induced cyclic AMP formation. Format: functional, cell-based.
Data set [3] addresses T2, 5-hydroxytryptamine receptor 1A (Homo sapiens, UniProt P08908).
T2 sequence (P08908 whole entry): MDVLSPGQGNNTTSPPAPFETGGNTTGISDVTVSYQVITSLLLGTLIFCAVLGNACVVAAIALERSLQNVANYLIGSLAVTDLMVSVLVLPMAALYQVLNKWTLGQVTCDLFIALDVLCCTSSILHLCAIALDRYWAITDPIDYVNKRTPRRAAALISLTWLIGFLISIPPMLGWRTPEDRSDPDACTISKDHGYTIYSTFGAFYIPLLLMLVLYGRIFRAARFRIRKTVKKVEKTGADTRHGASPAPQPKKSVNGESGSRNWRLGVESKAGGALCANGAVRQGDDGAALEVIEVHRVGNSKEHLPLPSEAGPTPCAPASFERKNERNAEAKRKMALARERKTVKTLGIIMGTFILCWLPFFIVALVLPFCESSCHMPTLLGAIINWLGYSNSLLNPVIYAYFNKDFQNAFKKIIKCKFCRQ
The data set is described as follows: Binding affinity to 5-HT1A receptor.

Data set [4] has as its target 5-hydroxytryptamine receptor 1B (Homo sapiens, UniProt P28222). The data set can be described thus: Binding affinity to 5-HT1B receptor.
Data set [5] concerns the target 5-hydroxytryptamine receptor 1D (Homo sapiens, UniProt P28221). The data set can be described thus: Binding affinity to 5-HT1D receptor.
For data set [6], the target named is T3, 5-hydroxytryptamine receptor 2B (Homo sapiens, UniProt P41595). The data set is described as follows: Binding affinity to 5-HT2B receptor.
T3 sequence (P41595 whole entry): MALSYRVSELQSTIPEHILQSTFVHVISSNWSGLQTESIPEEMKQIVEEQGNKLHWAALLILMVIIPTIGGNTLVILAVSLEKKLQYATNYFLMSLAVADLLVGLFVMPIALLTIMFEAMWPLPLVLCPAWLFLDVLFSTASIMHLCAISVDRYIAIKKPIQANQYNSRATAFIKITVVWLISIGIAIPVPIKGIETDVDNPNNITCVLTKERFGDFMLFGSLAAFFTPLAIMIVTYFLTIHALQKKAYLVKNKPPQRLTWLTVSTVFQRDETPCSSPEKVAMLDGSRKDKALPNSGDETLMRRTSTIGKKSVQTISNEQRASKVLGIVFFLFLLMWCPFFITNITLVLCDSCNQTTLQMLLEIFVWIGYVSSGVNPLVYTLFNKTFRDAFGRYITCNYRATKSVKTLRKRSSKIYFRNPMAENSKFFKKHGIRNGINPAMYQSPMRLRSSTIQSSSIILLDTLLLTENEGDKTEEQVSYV
Data set [7] concerns the target T4, 5-hydroxytryptamine receptor 2C (Homo sapiens, UniProt P28335).
T4 sequence (P28335 whole entry): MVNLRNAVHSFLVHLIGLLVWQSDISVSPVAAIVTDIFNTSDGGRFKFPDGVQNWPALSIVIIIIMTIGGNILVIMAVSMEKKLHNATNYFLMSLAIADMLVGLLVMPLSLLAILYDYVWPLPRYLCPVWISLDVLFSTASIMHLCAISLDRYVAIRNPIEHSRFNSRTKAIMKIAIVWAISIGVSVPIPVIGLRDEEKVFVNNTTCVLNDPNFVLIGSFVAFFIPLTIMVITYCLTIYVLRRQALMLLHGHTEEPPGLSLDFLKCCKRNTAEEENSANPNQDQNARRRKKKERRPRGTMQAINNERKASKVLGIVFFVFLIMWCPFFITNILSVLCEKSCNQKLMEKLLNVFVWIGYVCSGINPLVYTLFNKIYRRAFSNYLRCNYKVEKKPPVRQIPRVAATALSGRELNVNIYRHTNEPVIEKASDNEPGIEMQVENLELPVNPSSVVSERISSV
The data set is described as follows: Binding affinity to 5-HT2C receptor.

The target of data set [8] is 5-hydroxytryptamine receptor 7 (Homo sapiens, UniProt P34969). The data set is described as follows: Binding affinity to 5-HT7 receptor.
5-hydroxytryptamine receptor 7, sequence (P34969 whole entry): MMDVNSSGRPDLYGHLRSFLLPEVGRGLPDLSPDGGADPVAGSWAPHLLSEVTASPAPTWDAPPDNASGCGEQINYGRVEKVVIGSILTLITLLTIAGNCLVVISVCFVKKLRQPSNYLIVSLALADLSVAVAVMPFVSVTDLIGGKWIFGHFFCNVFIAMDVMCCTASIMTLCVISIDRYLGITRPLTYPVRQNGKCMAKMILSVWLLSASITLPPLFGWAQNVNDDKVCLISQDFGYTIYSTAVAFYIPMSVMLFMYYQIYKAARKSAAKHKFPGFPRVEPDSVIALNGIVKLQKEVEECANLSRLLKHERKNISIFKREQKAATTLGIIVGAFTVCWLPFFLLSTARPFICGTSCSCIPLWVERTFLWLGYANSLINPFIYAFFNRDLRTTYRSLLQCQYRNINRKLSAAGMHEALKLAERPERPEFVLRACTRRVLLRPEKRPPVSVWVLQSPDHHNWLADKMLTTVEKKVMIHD
In data set [9] the target is T5, Alpha-2A adrenergic receptor (Homo sapiens, UniProt P08913).
T5 sequence (P08913 whole entry): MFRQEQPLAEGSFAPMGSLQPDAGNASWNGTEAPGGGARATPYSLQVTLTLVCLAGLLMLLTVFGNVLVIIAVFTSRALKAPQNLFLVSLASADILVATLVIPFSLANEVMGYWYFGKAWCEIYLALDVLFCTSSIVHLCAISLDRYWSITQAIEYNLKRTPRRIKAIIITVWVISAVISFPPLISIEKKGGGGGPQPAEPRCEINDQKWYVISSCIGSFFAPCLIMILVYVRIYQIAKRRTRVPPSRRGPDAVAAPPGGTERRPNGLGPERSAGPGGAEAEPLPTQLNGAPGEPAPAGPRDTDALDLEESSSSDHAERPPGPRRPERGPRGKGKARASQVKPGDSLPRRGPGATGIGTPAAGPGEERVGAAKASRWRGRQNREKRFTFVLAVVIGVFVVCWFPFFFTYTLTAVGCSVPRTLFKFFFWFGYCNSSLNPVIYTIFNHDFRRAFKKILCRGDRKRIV
The data set is described as follows: Binding affinity to adrenergic alpha2A receptor.

For data set [10], the target named is D(2) dopamine receptor (Homo sapiens, UniProt P14416). The data set can be described thus: Binding affinity to dopamine D2 receptor.
D(2) dopamine receptor, sequence (P14416 whole entry): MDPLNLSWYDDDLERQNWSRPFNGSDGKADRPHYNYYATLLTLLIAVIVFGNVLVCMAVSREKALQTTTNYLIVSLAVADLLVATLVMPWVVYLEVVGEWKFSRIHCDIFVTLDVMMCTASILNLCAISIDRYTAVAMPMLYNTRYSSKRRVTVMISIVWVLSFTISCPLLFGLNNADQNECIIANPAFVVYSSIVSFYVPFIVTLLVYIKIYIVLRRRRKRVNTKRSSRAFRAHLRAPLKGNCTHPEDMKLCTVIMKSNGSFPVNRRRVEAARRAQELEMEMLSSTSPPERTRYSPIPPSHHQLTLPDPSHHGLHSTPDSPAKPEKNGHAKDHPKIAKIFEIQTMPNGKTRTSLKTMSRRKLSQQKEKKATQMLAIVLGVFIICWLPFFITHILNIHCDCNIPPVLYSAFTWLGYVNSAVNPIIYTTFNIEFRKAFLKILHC
The target of data set [11] is T3, 5-hydroxytryptamine receptor 2B. The data set can be described thus: Agonist activity at 5-HT2B receptor at 0.1 nM to 10 uM by FLIPR assay. It counts as functional.
Data set [12] can be described thus: Solubility of the compound in water. Format: physicochemical.
A short description of data set [13]: Half life in rat microsomes. Format: ADME, Microsome.
Data set [14] in a line: Half life in human microsomes. It counts as ADME, Microsome.
Data set [15] is described as follows: Binding affinity to P-glycoprotein.
The nature of data set [16]: % bound in plasma. It counts as ADME, cell-free. To be noted: read-out: PPB.
Data set [17] concerns Rattus norvegicus. The data set can be described thus: Cognitive enhancing effect in rat assessed as inhibition of scopolamine-induced memory deficit at 10 mg/kg, po by novel object recognition test. Also on record: dose 10 mg/kg. Format: functional, organism-based. The gist of the method: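 Rats given compound orally at 10 mg/kg; scopolamine-induced memory deficit assessed in a novel object recognition assay.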

The results in this text go back to ChEMBL document CHEMBL1641413, “Identification of 3-sulfonylindazole derivatives as potent and selective 5-HT(6) antagonists” (Bioorg Med Chem, 2011).

Active and inactive are the calls of the source. The rule behind the calls is not given here.

5-hydroxytryptamine receptor 1B, sequence (P28222 whole entry): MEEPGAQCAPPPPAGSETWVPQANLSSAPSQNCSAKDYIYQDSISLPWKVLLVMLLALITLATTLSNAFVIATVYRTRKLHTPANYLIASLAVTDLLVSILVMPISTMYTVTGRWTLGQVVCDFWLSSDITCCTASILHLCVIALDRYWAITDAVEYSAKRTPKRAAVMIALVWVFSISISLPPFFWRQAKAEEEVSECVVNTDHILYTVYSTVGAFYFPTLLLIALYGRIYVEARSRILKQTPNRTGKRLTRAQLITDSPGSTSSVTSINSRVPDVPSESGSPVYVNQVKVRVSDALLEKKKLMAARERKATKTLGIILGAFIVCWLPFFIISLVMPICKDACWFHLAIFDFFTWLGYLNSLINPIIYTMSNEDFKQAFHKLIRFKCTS
5-hydroxytryptamine receptor 1D, sequence (P28221 whole entry): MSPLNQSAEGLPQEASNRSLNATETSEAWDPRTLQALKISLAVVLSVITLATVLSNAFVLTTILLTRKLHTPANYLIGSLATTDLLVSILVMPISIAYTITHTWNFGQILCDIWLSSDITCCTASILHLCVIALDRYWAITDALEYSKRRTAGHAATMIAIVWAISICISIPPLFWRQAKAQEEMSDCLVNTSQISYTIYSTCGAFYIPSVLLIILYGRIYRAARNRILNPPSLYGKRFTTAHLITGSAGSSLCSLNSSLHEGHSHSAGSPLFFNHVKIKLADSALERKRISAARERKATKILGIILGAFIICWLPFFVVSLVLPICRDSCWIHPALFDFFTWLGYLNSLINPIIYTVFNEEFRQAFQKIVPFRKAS
T1 sequence (P50406 whole entry): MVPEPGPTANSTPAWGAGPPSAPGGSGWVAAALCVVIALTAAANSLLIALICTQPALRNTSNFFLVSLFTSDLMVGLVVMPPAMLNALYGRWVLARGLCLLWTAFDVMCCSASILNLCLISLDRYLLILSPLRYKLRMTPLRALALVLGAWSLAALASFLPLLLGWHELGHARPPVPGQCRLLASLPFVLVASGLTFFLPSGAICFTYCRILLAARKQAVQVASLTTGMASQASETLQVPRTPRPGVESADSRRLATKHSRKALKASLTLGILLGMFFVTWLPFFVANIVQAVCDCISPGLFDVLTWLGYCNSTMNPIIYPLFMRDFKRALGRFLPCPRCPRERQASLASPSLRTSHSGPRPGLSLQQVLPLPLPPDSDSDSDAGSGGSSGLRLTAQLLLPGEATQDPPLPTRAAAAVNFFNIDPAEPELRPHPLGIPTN

Usually Ki stands for a measure of affinity in units of concentration, obtained from inhibition or displacement. A higher Ki goes with weaker binding. One may read the IC50 as the concentration needed to halve the response being measured. As usually defined, the solubility is the concentration that dissolves in the medium under given conditions. Read a high solubility as a readily soluble substance. As a reminder, the half-life is the time in which the quantity being followed falls by half. Higher therefore signals slow decline. Turning to `Cl.O=S(=O)(c1cccc(Cl)c1)c1n[nH]c2ccc(NC3CCNCC3)cc12`, the Ki was 0.001 µM in [1]; 0.455 µM in [3]; 1.66 µM in data set [4]; 0.41 µM in data set [5]; 0.155 µM in data set [6]; 2.43 µM in data set [7]. Further, the results for the Ki in data set [8], in data set [9] and in data set [10] were 3.22 µM, > 5 µM and > 5 µM, respectively. Moreover, in [2], the IC50 came out at 0.012 µM. Also, the outcome in data set [11] and in data set [15] was inactive. In addition, in [12], the solubility was > 100 µg/mL. In addition, the half-life in [13] and in [14] was > 30 min throughout. Besides, the fraction unbound in data set [16] was > 0.2.

Take `Cl.O=S(=O)(c1ccc2ccccc2c1)c1n[nH]c2ccc(NC3CCNCC3)cc12`: the Ki is 0.0006 µM in data set [1]; 4.35 µM in data set [3]; > 5 µM in [4]; > 5 µM in data set [5]; 0.675 µM in [6]; > 5 µM in data set [7]. Besides, the Ki in data set [8], in [9] and in [10] was > 5 µM in each case. The IC50 in [2] amounted to 0.016 µM. For the same compound, the outcome in data set [11] and in data set [15] was inactive. The solubility in [12] was > 100 µg/mL. Moreover, the half-life in [13] and in [14] was > 30 min in each case. In addition, the fraction unbound in data set [16] was > 0.2.

`Cl.O=C(Nc1ccc2[nH]nc(S(=O)(=O)c3cccc4ccccc34)c2c1)C1CCNCC1`: the Ki is 0.0011 µM in [1]; 3.01 µM in data set [3]; > 5 µM in data set [4]; 1.34 µM in data set [5]; 0.033 µM in data set [6]; > 5 µM in data set [7]. Also, the Ki in data set [8], in [9] and in data set [10] was > 5 µM each time. The IC50 in data set [2] was found to be 0.0082 µM. In addition, the outcome in [11] and in data set [15] was inactive. For the same compound, the solubility in data set [12] was > 100 µg/mL. Besides, the half-life in data set [13] and in data set [14] was > 30 min each time. In [16], the fraction unbound was > 0.2. Moreover, the inhibition result in data set [17] is “Active”.

As for `Cl.NCCC(=O)Nc1ccc2[nH]nc(S(=O)(=O)c3cccc4ccccc34)c2c1`, the Ki in data set [1] is 0.0015 µM; in [3] it was > 5 µM; in data set [4], > 5 µM; in data set [5] it was > 5 µM; in data set [6], 0.344 µM; in data set [7] it was 0.573 µM. In addition, the Ki in data set [8], in [9] and in data set [10] was > 5 µM each time. Besides, the IC50 in [2] turned out to be 0.0038 µM. In addition, the outcome in [11] and in data set [15] was inactive. In addition, the solubility in data set [12] is > 100 µg/mL. Also, the half-life in data set [13] and in data set [14] was > 30 min each time. For the same compound, the fraction unbound in [16] is > 0.2.

As for `Cl.O=S(=O)(c1cccc2ccccc12)c1n[nH]c2ccc(NC3CCNCC3)cc12`, the Ki in data set [1] was 0.0007 µM; in data set [3], > 5 µM; in data set [4], > 5 µM; in [5], > 5 µM; in data set [6], 0.675 µM; in [7], > 5 µM. The Ki in data set [8] was 3.97 µM; in data set [9] it was > 5 µM; in data set [10] it was > 5 µM. Besides, in data set [2], the IC50 came to 0.015 µM. In addition, the result in data set [11] and in data set [15] was inactive. Also, in data set [12], the solubility was > 100 µg/mL. Further, the half-life in data set [13] and in data set [14] was > 30 min each time. The fraction unbound in [16] was > 0.2. Also, the inhibition entry in data set [17] was “Active”.

On to `CC(C)c1ccc(S(=O)(=O)c2n[nH]c3ccc(NC4CCNCC4)cc23)cc1.Cl`, for which the Ki is 0.001 µM in [1]; 0.859 µM in [3]; 2.73 µM in data set [4]; 1.5 µM in data set [5]; 1.76 µM in data set [6]; 1.77 µM in [7]. In addition, the Ki in [8], in [9] and in data set [10] was > 5 µM throughout. In addition, the IC50 in [2] was found to be 0.014 µM. The outcome in [11] and in [15] was inactive. For the same compound, the solubility in [12] is > 100 µg/mL. Further, the half-life in data set [13] and in data set [14] was > 30 min each time. Moreover, the fraction unbound in data set [16] is > 0.2.
